Assay results published in ChEMBL document CHEMBL4196108, “5-Aroylindoles Act as Selective Histone Deacetylase 6 Inhibitors Ameliorating Alzheimer's Disease Phenotypes” (J Med Chem, 2018).
Activity calls are given as the source filed them. The calls are words filed in the database; no cut-off is given here.

Key:
[1] = molecular target: T1, Protein deacetylase HDAC6 (Homo sapiens, UniProt Q9UBN7); assay: Inhibition of human HDAC6 using RHKKAc peptide as substrate
T1 sequence (Q9UBN7 whole entry): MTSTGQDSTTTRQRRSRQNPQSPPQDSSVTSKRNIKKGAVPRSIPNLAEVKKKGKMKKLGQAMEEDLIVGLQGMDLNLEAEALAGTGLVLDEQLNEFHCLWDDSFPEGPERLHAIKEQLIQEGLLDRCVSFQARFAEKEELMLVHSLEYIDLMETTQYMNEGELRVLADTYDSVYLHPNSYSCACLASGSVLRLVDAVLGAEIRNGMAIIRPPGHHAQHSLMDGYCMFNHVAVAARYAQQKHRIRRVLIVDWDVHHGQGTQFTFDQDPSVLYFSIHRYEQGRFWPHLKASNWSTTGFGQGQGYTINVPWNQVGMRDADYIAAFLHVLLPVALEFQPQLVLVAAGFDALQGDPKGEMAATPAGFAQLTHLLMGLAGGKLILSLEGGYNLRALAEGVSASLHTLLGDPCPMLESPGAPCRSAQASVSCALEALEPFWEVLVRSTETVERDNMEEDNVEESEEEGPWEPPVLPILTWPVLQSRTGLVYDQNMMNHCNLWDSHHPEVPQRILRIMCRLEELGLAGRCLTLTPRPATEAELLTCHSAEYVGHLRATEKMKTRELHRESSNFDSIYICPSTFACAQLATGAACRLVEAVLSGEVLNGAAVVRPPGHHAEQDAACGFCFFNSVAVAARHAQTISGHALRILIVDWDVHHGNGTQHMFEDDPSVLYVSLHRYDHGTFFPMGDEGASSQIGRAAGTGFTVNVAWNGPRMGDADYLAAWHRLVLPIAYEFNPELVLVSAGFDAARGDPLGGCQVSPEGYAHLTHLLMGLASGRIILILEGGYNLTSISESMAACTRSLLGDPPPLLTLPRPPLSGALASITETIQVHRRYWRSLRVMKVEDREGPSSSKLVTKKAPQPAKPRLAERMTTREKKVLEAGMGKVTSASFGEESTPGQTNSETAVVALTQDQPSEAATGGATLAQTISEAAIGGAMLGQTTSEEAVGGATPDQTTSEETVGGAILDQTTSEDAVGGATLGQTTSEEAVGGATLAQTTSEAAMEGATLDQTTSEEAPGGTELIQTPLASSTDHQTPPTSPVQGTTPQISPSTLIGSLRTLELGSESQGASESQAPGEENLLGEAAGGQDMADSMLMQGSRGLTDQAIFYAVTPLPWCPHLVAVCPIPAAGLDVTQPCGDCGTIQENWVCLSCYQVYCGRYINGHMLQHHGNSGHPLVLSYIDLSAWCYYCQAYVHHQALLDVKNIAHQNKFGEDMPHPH

[2] = organism: Homo sapiens; assay: Selectivity index, ratio of IC50 for human HDAC2 to IC50 for human HDAC6
[3] = molecular target: T2, Polyamine deacetylase HDAC10 (Homo sapiens, UniProt Q969S8); assay: Inhibition of human HDAC10 using RHKKAc peptide as substrate
T2 sequence (Q969S8 whole entry): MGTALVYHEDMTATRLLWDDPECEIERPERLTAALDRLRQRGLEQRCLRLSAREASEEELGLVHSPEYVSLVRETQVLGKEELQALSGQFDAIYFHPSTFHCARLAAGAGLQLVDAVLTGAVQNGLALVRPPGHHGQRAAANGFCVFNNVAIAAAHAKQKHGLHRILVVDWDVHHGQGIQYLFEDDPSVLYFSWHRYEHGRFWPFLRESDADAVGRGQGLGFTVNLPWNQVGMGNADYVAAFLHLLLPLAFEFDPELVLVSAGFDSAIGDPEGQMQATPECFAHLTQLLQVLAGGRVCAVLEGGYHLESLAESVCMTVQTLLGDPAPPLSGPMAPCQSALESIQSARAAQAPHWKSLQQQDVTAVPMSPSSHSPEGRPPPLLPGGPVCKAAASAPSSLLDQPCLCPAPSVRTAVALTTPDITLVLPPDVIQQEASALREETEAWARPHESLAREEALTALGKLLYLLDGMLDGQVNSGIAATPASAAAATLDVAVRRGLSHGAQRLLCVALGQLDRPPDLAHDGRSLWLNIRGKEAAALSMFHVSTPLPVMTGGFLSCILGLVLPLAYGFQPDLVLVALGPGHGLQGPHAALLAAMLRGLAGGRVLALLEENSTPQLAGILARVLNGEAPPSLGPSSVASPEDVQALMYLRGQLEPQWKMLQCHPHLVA

[4] = organism: Homo sapiens; assay: Selectivity index, ratio of IC50 for human HDAC8 to IC50 for human HDAC6
[5] = molecular target: Histone deacetylase 3 (Homo sapiens, UniProt O15379)
[6] = molecular target: T3, Histone deacetylase 8 (Homo sapiens, UniProt Q9BY41); assay: Inhibition of human HDAC8 using RHKAcKAc peptide as substrate
T3 sequence (Q9BY41 whole entry): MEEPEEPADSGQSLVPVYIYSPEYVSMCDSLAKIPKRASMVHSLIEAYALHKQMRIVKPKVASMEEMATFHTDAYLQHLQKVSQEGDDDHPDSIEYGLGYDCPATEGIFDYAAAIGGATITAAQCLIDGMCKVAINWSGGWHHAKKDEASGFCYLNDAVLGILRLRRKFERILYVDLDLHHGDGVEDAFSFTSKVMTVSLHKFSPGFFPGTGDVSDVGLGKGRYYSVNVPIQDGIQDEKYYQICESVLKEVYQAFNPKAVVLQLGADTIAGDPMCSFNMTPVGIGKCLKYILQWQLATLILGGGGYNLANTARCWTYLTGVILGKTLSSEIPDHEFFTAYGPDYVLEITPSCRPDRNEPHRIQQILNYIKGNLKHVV

[7] = molecular target: Histone deacetylase 1 (Homo sapiens, UniProt Q13547); assay: Inhibition of human HDAC1 using RHKKAc peptide as substrate
[8] = organism: Homo sapiens; assay: Selectivity index, ratio of IC50 for human HDAC10 to IC50 for human HDAC6
[9] = organism: Homo sapiens; assay: Selectivity index, ratio of IC50 for human HDAC3 to IC50 for human HDAC6
[10] = organism: Homo sapiens; assay: Selectivity index, ratio of IC50 for human HDAC1 to IC50 for human HDAC6
[11] = molecular target: Histone deacetylase 2 (Homo sapiens, UniProt Q92769); assay: Inhibition of human HDAC2 using RHKKAc peptide as substrate
[12] = tested on: SH-SY5Y; assay: Inhibition of class 1 HDAC in human SH-SY5Y cells assessed as increase in acetylation of histone H3 at 0.1 to 1 uM after 24 hrs by Western blot analysis; format: cell-based
In short: (§1)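 SH-SY5Y cells in MEM with 10% FBS at 37 °C, 5% CO2, treated 24 h at 0.1–1 µM. Lysates in HEPES/Triton buffer; 20 µg protein run on SDS-PAGE and immunoblotted for acetyl-α-tubulin, α-tubulin, acetyl-histone H3 and histone H3 with ECL detection.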

[13] = molecular target: T4, Protein deacetylase HDAC6 (Homo sapiens) (UniProt Q9UBN7); assay: Inhibition of HDAC6 in human SH-SY5Y cells assessed as increase in acetylation of alpha-tubulin at 0.1 to 1 uM after 24 hrs by Western blot analysis; format: cell-based; in short: as §1
T4 sequence (whole entry): T1 sequence (Q9UBN7 whole entry)

Histone deacetylase 2, sequence (Q92769 whole entry): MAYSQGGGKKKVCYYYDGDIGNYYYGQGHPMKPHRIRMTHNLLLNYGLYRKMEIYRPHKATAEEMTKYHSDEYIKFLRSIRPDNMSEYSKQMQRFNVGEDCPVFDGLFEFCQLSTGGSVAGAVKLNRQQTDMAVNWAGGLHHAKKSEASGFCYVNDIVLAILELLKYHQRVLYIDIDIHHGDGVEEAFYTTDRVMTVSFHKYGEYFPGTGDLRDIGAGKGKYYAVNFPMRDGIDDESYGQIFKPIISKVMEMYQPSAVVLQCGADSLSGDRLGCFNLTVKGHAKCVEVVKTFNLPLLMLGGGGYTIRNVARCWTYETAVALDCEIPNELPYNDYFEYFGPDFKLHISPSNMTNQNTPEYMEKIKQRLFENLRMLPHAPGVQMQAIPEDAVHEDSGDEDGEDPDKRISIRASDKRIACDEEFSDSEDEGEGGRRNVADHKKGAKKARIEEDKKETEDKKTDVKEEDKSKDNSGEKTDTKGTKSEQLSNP
Histone deacetylase 1, sequence (Q13547 whole entry): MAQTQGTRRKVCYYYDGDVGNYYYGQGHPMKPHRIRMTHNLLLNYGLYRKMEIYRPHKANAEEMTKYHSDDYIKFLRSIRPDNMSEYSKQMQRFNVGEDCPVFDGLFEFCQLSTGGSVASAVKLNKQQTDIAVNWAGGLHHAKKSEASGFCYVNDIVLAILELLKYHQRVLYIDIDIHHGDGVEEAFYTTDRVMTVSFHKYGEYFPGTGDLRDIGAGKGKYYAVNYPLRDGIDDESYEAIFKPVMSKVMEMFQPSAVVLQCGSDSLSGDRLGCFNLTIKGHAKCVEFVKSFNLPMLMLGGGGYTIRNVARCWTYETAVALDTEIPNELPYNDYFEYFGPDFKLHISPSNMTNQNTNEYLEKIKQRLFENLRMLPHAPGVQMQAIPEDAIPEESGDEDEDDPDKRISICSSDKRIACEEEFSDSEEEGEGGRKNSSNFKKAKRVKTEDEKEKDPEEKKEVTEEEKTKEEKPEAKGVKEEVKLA
Histone deacetylase 3, sequence (O15379 whole entry): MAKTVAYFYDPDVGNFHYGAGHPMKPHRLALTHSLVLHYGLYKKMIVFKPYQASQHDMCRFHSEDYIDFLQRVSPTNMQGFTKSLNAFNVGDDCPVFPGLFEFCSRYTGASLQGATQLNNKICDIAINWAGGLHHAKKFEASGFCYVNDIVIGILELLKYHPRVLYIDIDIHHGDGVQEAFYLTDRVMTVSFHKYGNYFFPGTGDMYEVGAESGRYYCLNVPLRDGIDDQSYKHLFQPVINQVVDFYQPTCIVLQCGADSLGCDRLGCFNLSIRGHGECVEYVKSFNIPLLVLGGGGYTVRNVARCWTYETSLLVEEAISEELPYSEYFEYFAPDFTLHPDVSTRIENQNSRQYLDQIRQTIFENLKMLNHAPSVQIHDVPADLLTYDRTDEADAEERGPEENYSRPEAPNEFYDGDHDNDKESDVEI

IC50 [1] [µM]	Ratio IC50 [2]	IC50 [3] [µM]	Ratio IC50 [4]	IC50 [5] [µM]	IC50 [6] [µM]	IC50 [7] [µM]	Ratio IC50 [8]	Ratio IC50 [9]	Ratio IC50 [10]	IC50 [11] [µM]	inhibition [13]	Structure (SMILES)	inhibition [12]
1.81	2.7	7.74	1.9	0.323	3.53	1.21	4.3	0.2	0.7	4.8		COc1cccc(C(=O)c2ccc3c(ccn3S(=O)(=O)c3cccc(/C=C/C(=O)NO)c3)c2)c1	
1.18	1.8	8.24	1.2	0.861	1.42	0.877	6.9	0.7	0.7	2.14		COc1ccc(C(=O)c2ccc3c(ccn3S(=O)(=O)c3cccc(/C=C/C(=O)NO)c3)c2)cc1OC	
0.562	3.1	> 100	2.2	> 100	1.26	1.32	> 178	> 178	2.3	1.77		COc1cc(C(=O)c2ccc3c(ccn3S(=O)(=O)c3cccc(/C=C/C(=O)NO)c3)c2)cc(OC)c1OC	
1.42	1.3	5.24	1.9	0.0596	2.75	0.23	3.7	0.04	0.16	1.8		O=C(/C=C/c1cccc(S(=O)(=O)n2ccc3cc(C(=O)c4ccc(F)cc4)ccc32)c1)NO	
2.75	2.6	9.1	1.6	0.891	4.48	1.42	3.3	0.3	0.5	7.27		Cc1ccc(C(=O)c2ccc3c(ccn3S(=O)(=O)c3cccc(/C=C/C(=O)NO)c3)c2)cc1	
0.751	0.6	5.89	1.1	0.232	0.812	1.46	7.8	0.3	1.7	0.424		COc1ccc(C(=O)c2ccc3c(ccn3S(=O)(=O)c3cccc(/C=C/C(=O)NO)c3)c2)cc1	
0.848	> 118	> 100	11.8	2.56	10	7.16	> 118	3.01	8.4	> 100		COc1ccc(C(=O)c2ccc3c(ccn3S(=O)(=O)c3ccc(/C=C/C(=O)NO)cc3)c2)cc1	

Continued, compound first:

Structure (SMILES)	IC50 [1] [µM]	Ratio IC50 [2]	IC50 [3] [µM]	Ratio IC50 [4]	IC50 [5] [µM]	IC50 [6] [µM]	IC50 [7] [µM]	Ratio IC50 [8]	Ratio IC50 [9]	Ratio IC50 [10]	IC50 [11] [µM]	inhibition [13]	inhibition [12]
COc1cc(C(=O)c2ccc3c(ccn3S(=O)(=O)c3ccc(/C=C/C(=O)NO)cc3)c2)cc(OC)c1OC	0.972	11.9	> 100	5.5	0.996	5.34	8.54	> 103	1.02	8.8	11.6		
O=C(CCCCCCNC(=O)c1cnc(N(c2ccccc2)c2ccccc2)nc1)NO												Active	Active
COc1cccc(C(=O)c2ccc3c(ccn3Cc3ccc(C(=O)NO)cc3)c2)c1	0.0164	313	47.9	68.3	5.09	1.12	3.79	2920	310	231	5.14		
COc1ccc(C(=O)c2ccc3c(ccn3Cc3ccc(/C=C/C(=O)NO)cc3)c2)cc1	0.108	18.1	7.05	26	2.05	2.81	1.44	65.3	19	13.3	1.95		
COc1cc(C(=O)c2ccc3c(ccn3Cc3ccc(C(=O)NO)cc3)c2)cc(OC)c1OC	1.54												
Cc1ccc(C(=O)c2ccc3c(ccn3Cc3ccc(C(=O)NO)cc3)c2)cc1	0.0119	609	> 100	125	3.91	1.49	3.12	> 8400	329	262	7.25		
COc1cc(C(=O)c2ccc3c(ccn3Cc3ccc(/C=C/C(=O)NO)cc3)c2)cc(OC)c1OC	0.143	40.1		15.2		2.17	3.48			24.3	5.74		
COc1ccc(C(=O)c2ccc3c(ccn3Cc3ccc(C(=O)NO)cc3)c2)cc1OC	0.0155	196	18.9	48.8	6.05	0.756	2.8	1220	390	181	3.03		
